Each structure is given as a SMILES string.

The source of these data is ChEMBL document CHEMBL4368914, “Tricyclic Indazoles-A Novel Class of Selective Estrogen Receptor Degrader Antagonists” (J Med Chem, 2019).

For series [1], the target named is T1, Estrogen receptor (Homo sapiens, UniProt P03372).
T1 sequence (P03372 whole entry): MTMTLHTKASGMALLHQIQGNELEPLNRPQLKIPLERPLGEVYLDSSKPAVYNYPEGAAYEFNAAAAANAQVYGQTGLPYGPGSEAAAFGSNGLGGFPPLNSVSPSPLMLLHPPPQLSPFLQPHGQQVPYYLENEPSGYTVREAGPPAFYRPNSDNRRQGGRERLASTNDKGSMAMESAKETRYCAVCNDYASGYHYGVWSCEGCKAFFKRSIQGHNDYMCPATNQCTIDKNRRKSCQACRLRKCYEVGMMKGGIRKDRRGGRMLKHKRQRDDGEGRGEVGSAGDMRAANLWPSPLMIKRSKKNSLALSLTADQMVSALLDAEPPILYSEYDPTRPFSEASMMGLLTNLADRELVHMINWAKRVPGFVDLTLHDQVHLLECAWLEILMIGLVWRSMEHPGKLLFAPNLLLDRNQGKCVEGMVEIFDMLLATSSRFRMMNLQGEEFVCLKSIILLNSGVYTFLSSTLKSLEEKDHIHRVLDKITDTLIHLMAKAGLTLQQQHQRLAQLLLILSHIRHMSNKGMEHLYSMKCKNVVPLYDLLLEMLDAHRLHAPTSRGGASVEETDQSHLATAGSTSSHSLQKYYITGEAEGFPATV
As to the kind of experiment: Binding affinity to recombinant human GST-tagged ERalpha LBD expressed in baculovirus-infected insect cells by lantha screen assay.

The target in series [2] is T1, Estrogen receptor. As to the kind of experiment: Induction of ERalpha degradation in human MCF7 cells after 18 to 24 hrs by in multiplexed cell assay. It counts as cell-based. In outline:
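MCF-7 cells were kept at 37 °C, 5% CO₂ in phenol red-free RPMI1640 with 5% charcoal-stripped FCS and 2 mmol/L glutamine. Compounds came from 10 mmol/L DMSO stocks.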

A short description of series [3]: Lipophilicity, log D of the compound at pH 7.4 by shake flask method. The format is physicochemical. The conditions noted are these: buffer. In outline: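 Shake-flask measurement of logD at pH 7.4.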
Series [4] in a line: Fraction unbound in 10% human plasma by equilibrium dialysis. The format is ADME, cell-free. The conditions noted are these: 10% plasma. The method, boiled down:
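Equilibrium dialysis from DMSO stock in 10% plasma, either Alderley Park Han Wistar rat plasma or human plasma.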

Series [5] is described as follows: Apparent permeability in human Caco2 cells at 10 uM. It counts as ADME, cell-based. The conditions noted are these: Caco-2. In outline: (§1)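 Compound at 10 μM incubated on cultured Caco-2 or MDCK cells. Permeability was measured apical-to-basolateral and basolateral-to-apical, and efflux ratio was taken as (B to A)/(A to B).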
A general note: Passage across Caco-2 layers is used to estimate intestinal permeability.

Series [6] is described as follows: Efflux ratio of apparent permeability in human Caco2 cells at 10 uM. The format is ADME, cell-based. The conditions noted are these: Caco-2. In outline: as §1
Series [7] can be described thus: Apparent permeability in MDCK cells at 10 uM. It counts as ADME, cell-based, Canis lupus familiaris. The conditions noted are these: dog. In outline: as §1
Series [8] is described as follows: Solubility of the compound in phosphate buffer at pH 7.4 after 24 hrs. The format is physicochemical. The method, boiled down:
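Solubility in aqueous phosphate buffer at pH 7.4 after 24 h at 25 °C.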

Series [9] in a line: Fraction unbound in dog plasma by equilibrium dialysis. It counts as ADME, cell-free, Canis lupus familiaris.
Series [10] is described as follows: Volume of distribution at steady state in rat at 0.5 mg/kg, iv or 1 mg/kg, po. It counts as ADME, organism-based. The conditions noted are these: in vivo, read-out: Vdss. The method, boiled down: (§2)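 Single IV dose of 0.5 mg/kg and oral dose of 1 mg/kg in rat and dog. Both routes were formulated in 5% DMSO:95% hydroxypropyl β-cyclodextrin (30% w/v), at 1 mL/kg IV and 4 mL/kg PO.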

Series [11] can be described thus: Half life in dog at 0.5 mg/kg, iv or 1 mg/kg, po. The format is ADME, organism-based, Canis lupus familiaris. The conditions noted are these: in vivo. The method, boiled down:
as §2

Series [12] has as its target T1, Estrogen receptor. As to the kind of experiment: Induction of ERalpha degradation in human MCF7 cells assessed as reduction in ERalpha protein expression after 5 hrs by formaldehyde-staining based assay. It counts as cell-based.
Series [13] has as its target T1, Estrogen receptor. As to the kind of experiment: Induction of ERalpha degradation in human MCF7 cells assessed as reduction in ERalpha protein expression after 5 hrs in presence of […] tamoxifen by formaldehyde-staining based assay. It counts as cell-based.
For series [14], the system named is Mus musculus. Briefly: In vivo antagonist activity at ERalpha in tumor of human MCF7 cells xenografted in po dosed SCID CB17 mouse assessed as reduction in PR levels administered once daily for 3 days measured after 24 hrs post last dose by Western blot analysis. It counts as functional, organism-based. The method, boiled down: (§3)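 Male SCID mice carried a 0.5 mg/21 day s.c. estrogen pellet, with 5x10^6 MCF-7 cells implanted s.c. in the hind flank 24 h later. Groups of 5 were randomised at 0.5–0.8 cm³ and gavaged once daily for 3 d in PEG400/Captisol/water vehicle at 10 ml/kg. Tumours were taken 24 h post-dose, and PR was read by Western blot normalized to vinculin.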

Series [15] has as its system Mus musculus. Briefly: In vivo antagonist activity at ERalpha in tumor of human MCF7 cells xenografted in SCID CB17 mouse assessed as reduction in normalized PR levels at 5 mg/kg, po administered once daily for 3 days measured after 24 hrs post last dose by Western blot analysis relative to control. On the set-up: scale not given: the % may be the effect or the level left. The format is functional. In outline:
as §3
(In xenograft studies the graft and the host belong to different species.)

A further series deals with Cytochrome P450 2C9 (Homo sapiens, UniProt P11712). As to the kind of experiment: Inhibition of CYP2C9 in human liver microsomes. The format is ADME. The method, boiled down: (§4)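 High-throughput human liver microsome assay across a panel of five CYP isoforms, giving IC50.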
Another series deals with T2, Cytochrome P450 1A2 (Homo sapiens, UniProt P05177).
T2 sequence (P05177 whole entry): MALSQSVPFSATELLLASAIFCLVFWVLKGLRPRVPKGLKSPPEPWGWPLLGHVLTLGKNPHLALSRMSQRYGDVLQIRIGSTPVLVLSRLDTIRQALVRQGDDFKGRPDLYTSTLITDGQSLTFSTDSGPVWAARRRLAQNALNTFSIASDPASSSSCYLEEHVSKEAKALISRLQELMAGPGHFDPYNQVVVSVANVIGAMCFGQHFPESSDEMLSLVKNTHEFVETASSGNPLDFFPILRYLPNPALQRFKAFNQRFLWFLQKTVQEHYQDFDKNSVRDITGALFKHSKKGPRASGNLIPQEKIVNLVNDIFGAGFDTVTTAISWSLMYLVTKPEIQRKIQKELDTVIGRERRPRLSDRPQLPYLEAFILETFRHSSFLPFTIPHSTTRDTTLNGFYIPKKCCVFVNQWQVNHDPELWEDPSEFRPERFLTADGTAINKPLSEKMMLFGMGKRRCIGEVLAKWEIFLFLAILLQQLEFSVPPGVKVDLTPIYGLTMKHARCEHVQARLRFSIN
As to the kind of experiment: Inhibition of CYP1A2 in human liver microsomes. The format is ADME. The method, boiled down: as §4

For another series, the target named is Cytochrome P450 2C19 (Homo sapiens, UniProt P33261). Briefly: Inhibition of CYP2C19 in human liver microsomes. It counts as ADME. The method, boiled down:
as §4

Series [16] can be described thus: Toxicity in SCID CB17 mouse xenografted with human MCF7 cells at 20 mg/kg, po administered once daily and measured on day 20 of dosing. The conditions noted are these: in vivo, 20 d.

Cytochrome P450 2C9, sequence (P11712 whole entry, canonical isoform): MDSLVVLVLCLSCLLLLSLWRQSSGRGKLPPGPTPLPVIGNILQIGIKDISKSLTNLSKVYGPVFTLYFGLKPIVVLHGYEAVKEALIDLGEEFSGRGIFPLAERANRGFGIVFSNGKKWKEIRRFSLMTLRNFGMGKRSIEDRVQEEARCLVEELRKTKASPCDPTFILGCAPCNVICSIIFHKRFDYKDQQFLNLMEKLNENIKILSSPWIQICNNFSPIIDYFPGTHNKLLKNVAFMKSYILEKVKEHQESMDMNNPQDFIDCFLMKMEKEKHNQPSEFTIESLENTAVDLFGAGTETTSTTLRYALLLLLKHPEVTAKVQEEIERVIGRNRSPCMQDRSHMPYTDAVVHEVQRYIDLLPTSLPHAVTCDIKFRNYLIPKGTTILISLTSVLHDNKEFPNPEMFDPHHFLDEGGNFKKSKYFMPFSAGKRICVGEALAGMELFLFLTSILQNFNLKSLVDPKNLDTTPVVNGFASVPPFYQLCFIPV
Cytochrome P450 2C19, sequence (P33261 whole entry): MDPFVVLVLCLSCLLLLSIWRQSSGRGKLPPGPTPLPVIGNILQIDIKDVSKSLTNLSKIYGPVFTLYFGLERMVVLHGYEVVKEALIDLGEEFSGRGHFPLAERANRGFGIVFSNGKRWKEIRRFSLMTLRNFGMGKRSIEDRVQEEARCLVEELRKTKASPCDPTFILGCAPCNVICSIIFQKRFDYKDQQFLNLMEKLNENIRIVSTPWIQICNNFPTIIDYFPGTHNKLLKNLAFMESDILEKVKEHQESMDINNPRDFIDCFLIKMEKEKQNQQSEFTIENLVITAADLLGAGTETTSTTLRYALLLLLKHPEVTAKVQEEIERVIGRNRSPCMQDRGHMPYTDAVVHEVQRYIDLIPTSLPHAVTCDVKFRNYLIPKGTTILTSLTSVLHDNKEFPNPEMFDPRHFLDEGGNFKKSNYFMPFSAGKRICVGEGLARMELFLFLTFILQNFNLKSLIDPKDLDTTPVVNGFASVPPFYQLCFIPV

In the case of `C[C@@H]1Cc2c(ccc3[nH]ncc23)[C@@H](c2c(F)cc(/C=C/C(=O)O)cc2F)N1CC(C)(C)F`, the IC50 at Estrogen receptor [1] was 0.316 nM; against Estrogen receptor [2], 0.251 nM; at Estrogen receptor [12], 0.251 nM; on Estrogen receptor [13], 7.94 nM; at Cytochrome P450 2C9, 2500 nM; at Cytochrome P450 1A2, above 30000 nM. Also, the IC50 against Cytochrome P450 2C19 is above 30000 nM. This compound also had a logD in series [3] of 2.6. The values for the fraction unbound in series [4] and in [9] were 0.0058 and 0.0032, respectively. The values for the Papp at 10 µM in series [5] and in series [7] were 6.9 ×10⁻⁶ cm/s and 11 ×10⁻⁶ cm/s, respectively. In addition, the efflux ratio at 10 µM in [6] was 1.4. In addition, the solubility at 24 h in series [8] is above 1000 µM. Further, the Vd in series [10] is 1.6 L/kg. For the same compound, the half-life in series [11] is 6.1 h. Moreover, the values for the Activity result (in the series on Mus musculus [14]; in the series on Mus musculus [15]; in [16]) were “Dose-dependent effect”, 74% and “Non-Toxic”, respectively.

In general, IC50 refers to the concentration that inhibits the measured activity by half. For orientation: logD means lipophilicity at a set pH, counting ionised and neutral species. Broadly, the fraction unbound is free concentration divided by total concentration. For orientation: Papp means a coefficient for how fast a substance crosses the barrier. Broadly, the efflux ratio is the permeability from basolateral to apical divided by that in the opposite direction, in the common usage. A word on the solubility: it is the concentration that dissolves in the medium under given conditions. Usually half-life stands for the time in which the quantity being followed falls by half.
